A selection: hits, their analogues and other compounds. The true share with any hit is near 2.3%.
TRPC4 block – TRPC4 (mouse) channel inhibition | Q9QUQ5 | HEK293 TRPC4beta/mu-opioid, DAMGO-evoked Fluo4 calcium flux; active compounds read low | B-score at 10 µM | actives 0.39% (n = 300,000) | AID 2247;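 active = B-score over 3 SD under the library average, no early fluorescence shift, positive overall ratio signal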
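System: stable TRPC4beta/mu-opioid receptor HEK293 cells; Dosing: single-point compound dosing; Measured by: Fluo4 Ca2+ flux fluorescence; Read-out basis: per-well B score of integrated baseline-normalized Fluo4 ratio.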
TRPC4 act – TRPC4 (mouse) channel activation. Q9QUQ5. HEK293 TRPC4beta/mu-opioid, Fluo4 calcium fluorescence; active compounds read high. B-score at 10 µM. actives 0.49% (n = 310,000). AID 2237;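 active = B-score above 5 SD of library B-scores, and initial fluorescence ratio not above library mean plus 5 SD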;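 also: positive B-score marks a calcium rise read as TRPC4 activation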
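System – HEK293 cells stably co-expressing mouse TRPC4beta and mu-opioid receptor · Signal – Fluo4 calcium-sensitive dye fluorescence, kinetic, 1 Hz baseline · Benchmarks – buffer (low) and maximal DAMGO (high) · Read-out – B score of integrated fluorescence ratio per well · Incubation – dye loading 45 min room temperature, 110 s kinetic read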
TRPC6 inhibitor – mouse TRPC6 channel inhibition | Q61143 | HEK293-TRPC6, membrane potential dye, ACh-evoked depolarization; active compounds read low | B-score at 10 µM | actives 1.1% (n = 310,000) | AID 2553;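 active = B-score under library mean minus 3 SD, initial fluorescence not abnormally high, positive integrated signal ratio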;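 also: B-score derived from integrated fluorescence ratio over the kinetic read; more negative B-score means stronger inhibition of depolarization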
Target sequence (Q61143 whole entry, looked up): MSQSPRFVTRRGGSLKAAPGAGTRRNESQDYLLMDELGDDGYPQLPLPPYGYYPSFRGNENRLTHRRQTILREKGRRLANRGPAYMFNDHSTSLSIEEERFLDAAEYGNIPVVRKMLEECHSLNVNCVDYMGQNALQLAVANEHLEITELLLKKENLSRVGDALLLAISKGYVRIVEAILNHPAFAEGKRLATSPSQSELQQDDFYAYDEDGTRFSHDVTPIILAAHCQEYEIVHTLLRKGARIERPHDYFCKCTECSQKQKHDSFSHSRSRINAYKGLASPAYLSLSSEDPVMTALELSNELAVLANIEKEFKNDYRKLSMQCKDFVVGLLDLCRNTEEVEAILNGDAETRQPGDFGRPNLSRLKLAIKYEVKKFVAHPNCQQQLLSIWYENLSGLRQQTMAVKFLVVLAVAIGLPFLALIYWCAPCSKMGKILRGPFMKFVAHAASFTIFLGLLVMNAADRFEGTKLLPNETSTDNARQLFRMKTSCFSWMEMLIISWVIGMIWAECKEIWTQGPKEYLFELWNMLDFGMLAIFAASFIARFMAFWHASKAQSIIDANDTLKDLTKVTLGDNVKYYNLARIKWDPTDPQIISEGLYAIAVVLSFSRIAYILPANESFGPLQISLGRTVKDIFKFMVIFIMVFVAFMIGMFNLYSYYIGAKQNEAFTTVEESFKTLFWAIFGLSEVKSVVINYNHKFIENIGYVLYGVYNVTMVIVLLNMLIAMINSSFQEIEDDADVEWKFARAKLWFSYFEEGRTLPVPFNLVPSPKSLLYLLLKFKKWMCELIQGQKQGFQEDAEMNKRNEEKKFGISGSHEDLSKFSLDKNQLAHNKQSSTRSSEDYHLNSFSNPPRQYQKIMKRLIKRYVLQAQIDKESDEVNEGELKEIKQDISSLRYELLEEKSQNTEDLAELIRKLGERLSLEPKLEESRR
TRPC6 act – mouse TRPC6 channel activation; actives 0.13% (n = 310,000); HEK293-TRPC6 membrane potential dye fluorescence; active compounds read high; B-score at 10 µM;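 active = B-score of the integrated fluorescence ratio above library mean plus 3 SD, and starting fluorescence ratio within library mean plus 5 SD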;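 also: higher score means more depolarization so channel activation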
TRPC4 potent – allosteric potentiators of mouse TRPC4 channel. Q9QUQ5. HEK293 TRPC4beta/mu-opioid, DAMGO EC20, Fluo-4 Ca2+ flux; active compounds read high. B-score at 10 µM. actives 0.42% (n = 310,000). AID 2227;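 active = B-score of calcium response area above 5 SD of library B-scores, with initial fluorescence ratio within 5 SD of library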
A number is an active result; 0 = inactive; - = no result shown.

SMILES	TRPC4 block	TRPC4 act	TRPC6 inhibitor	TRPC6 act	TRPC4 potent
COc1ccc(/C=C2\SC(=S)N(N3C(=O)CCC3=O)C2=O)cc1O	0	0	0	0	144
Cc1cccc(-n2cc(-c3ccccc3)c3c(NN4CCOCC4)ncnc32)c1	0	0	0	0	14
C=C(C)Cn1c(SCC)nc2ccccc2c1=O	-5	0	0	0	0
CCOC(=O)c1cc2c(=O)n3ccccc3nc2n(C(C)C)c1=NC(=O)c1c(-c2ccccc2Cl)noc1C	-8	0	0	0	0
CCOP(=O)(OCC)c1nc(-c2cccc3ccccc23)oc1N1CCCCC1	0	0	0	0	23
O=C(CCc1ccc(Oc2cc([N+](=O)[O-])cc([N+](=O)[O-])c2)cc1)N1CCCCCC1	-6	75	0	0	0
COc1cc(N2C(=O)c3ccccc3C2=O)c(Cl)cc1C(=O)OCC(=O)N(C)C	0	0	0	0	0
O=C(Nc1ccccc1)Nc1ccc(Br)c(Cl)c1	0	0	0	0	0
Cc1cc(N2C(=O)C(O)=C(C(=O)c3ccco3)C2c2ccccc2F)no1 (stereo unspecified)	0	0	0	0	0
Cc1cc(OCC(=O)N(C(C)C)C(C)C)cc(C)c1Br	0	0	0	0	38
CCCCOC(=O)c1ccc(NC(=O)c2ccoc2C)cc1	0	0	0	0	0
CC(=O)Nc1ccc(S(=O)(=O)NC2(C(F)(F)F)NC(=O)N(C3CCCCC3)C2=O)cc1 (stereo unspecified)	0	0	0	0	0
COc1ccc(NC(=O)NC2CCCc3ccccc32)c(OC)c1 (stereo unspecified)	0	0	0	0	0
CC(=O)N1CCN(c2ccnc3cc(Cl)ccc23)CC1	0	0	0	0	0
Cc1cccc2c1Sc1ccccc1CC2=O	0	0	0	0	0
Cc1nn(C(C)C)c(C)c1CN1CCCC(C(=O)c2cccc(OC(C)C)c2)C1 (stereo unspecified)	0	0	-8.25	0	0
COc1ccccc1N1CCN(C(=O)c2cc(-c3ccccc3)on2)CC1	0	0	0	0	0
OC(CNCCc1ccc(C(F)(F)F)cc1)COc1cccc2ccccc12 (stereo unspecified)	0	60	0	0	0
Cc1cc(-c2csc3ncnc(N4CCN(C)CC4)c23)cc(C)c1C	-7	0	0	0	0
CCn1cc(CN2CCC(n3nccc3NC(=O)Cc3ccccc3)CC2)cn1	0	0	0	0	0
Cc1ccc(CNC(=O)CSc2nc(=O)n3ccccc3n2)cc1	-6	0	0	0	0
CCN(Cc1ccncc1)C(=S)Nc1ccccc1	0	0	0	0	0
COC(=O)[C@@]12CCCCN1[C@H](c1ccc(-c3ccc(C(C)=O)cc3)cc1)[C@@H]1C(=O)N(C)C(=O)[C@@H]12	0	0	0	0	43
Cc1cc(C)n(S(=O)(=O)c2ccc(C(C)(C)C)cc2)n1	0	0	-6.56	0	0
COC(=O)[C@@]12CCCCN1[C@H](c1ccc(-c3ccc(OC)cc3)cc1)[C@@H]1C(=O)N(C)C(=O)[C@@H]12	0	0	0	0	13
SMILES	TRPC4 block	TRPC4 act	TRPC6 inhibitor	TRPC6 act	TRPC4 potent
Cc1ccc(C(=O)Nn2cnnc2)cc1	0	0	0	0	0
COc1cc(NC(=S)NCCc2ccccc2)c(OC)cc1NC(=O)CC(C)C	-6	0	0	0	0
Cc1cc(NC(=O)c2cnn3cccnc23)nn1CC(=O)Nc1cccnc1	0	51	0	0	150
Cc1nnc2n(Cc3ccccc3)c(=O)c3c4c(sc3n12)COC(C(C)C)C4 (stereo unspecified)	0	0	0	0	11
CCOC(=O)C1(CCOc2ccccc2)CCN(Cc2ccc(C)o2)CC1	-6	0	0	0	0
COc1ccc(NC(=O)Nc2ccc3c(c2)OCO3)c(C)c1	0	0	0	0	0
Cc1ccc(S(=O)(=O)Nc2cccc(C(=O)NCC(c3ccco3)N3CCCCC3)c2)cc1F (stereo unspecified)	-9	0	0	0	0
Cc1cc(NC(=O)Nc2cccc(Cl)c2)n(-c2ccccn2)n1	0	0	-5.2	0	0
CCOC(=O)N1CCC(Nc2c(NCCN3CCN(c4ccccc4F)CC3)c(=O)c2=O)CC1	0	0	0	0	0
O=C(c1cccc(C(F)(F)F)c1)C1CCCN(Cc2ccc(OCCO)cc2)C1 (stereo unspecified)	0	0	0	0	0
CCCn1ncc(CN2CCC(Cc3cccc(F)c3)(C(=O)OCC)CC2)c1C	0	0	0	0	0
CCN1CCN(c2c(Cl)cccc2NC(=O)c2cc3ccccc3o2)CC1	0	0	0	0	23
CSc1nsc(SCC(=O)N2CCN(c3ccccc3)CC2)n1	0	0	0	0	0
COc1cc(C(=O)Nc2nc(C)cc(C)n2)cc(OC)c1OC	0	0	0	0	0
CC(C)(C)CC(=O)NCCCCCCNC(=O)CC(C)(C)C	0	0	0	0	0
COc1ccc(CN2CCCC2C(=O)Nc2ccc(OC)c(OC)c2)cc1OC (stereo unspecified)	0	0	-5.7	0	0
O=S(=O)(c1ccccc1)N1CCN(C/C=C/c2ccccc2)CC1	-6	0	0	0	0
CNCC(O)COc1cccc(OC)c1 (stereo unspecified)	0	0	0	0	0
CC(C)c1ccc(NC(=S)NCCc2c[nH]c3ccccc23)cc1	0	0	0	0	0
CSc1nc(Sc2ccccc2Cl)c2ccccc2n1	-	0	0	0	0
CCCN(CCC)CCCNC(=O)c1cn(CC)c2ccc(S(=O)(=O)N3CCOCC3)cc2c1=O	0	45	0	0	0
Cc1ccc(C(C2=C(O)CC(C)(C)CC2=O)C2C(=O)CC(C)(C)CC2=O)s1 (stereo unspecified)	0	0	0	0	0
CC(CN1CCCC(C(N)=O)C1)c1ccccc1 (stereo unspecified)	0	131	0	0	0
CCn1cc(/C=N\NC(=O)c2cc(-c3ccccc3OC)nc3ccccc23)c(C)n1	0	0	0	0	0
Cn1cc(CN2CCCCC2CO)c(-c2ccc(Oc3ccccc3)cc2)n1 (stereo unspecified)	-7	0	0	0	0
SMILES	TRPC4 block	TRPC4 act	TRPC6 inhibitor	TRPC6 act	TRPC4 potent
C=CCNC(=O)c1c[nH]c2ccc(S(=O)(=O)N(C)c3ccc(OCC)cc3)cc2c1=O	0	0	0	0	0
S=C(NCc1ccco1)N1CCN(c2cccc(Cl)c2)CC1	-5	0	0	0	0
CCOC(=O)C1(Cc2cccc(OC)c2)CCCN(Cc2cc(OC)c(O)c(OC)c2)C1 (stereo unspecified)	0	0	0	0	0
CCOCCCNC(=O)CN1C(=O)COc2ccc(S(=O)(=O)N3CCOCC3)cc21	0	0	0	0	0
CCOC(=O)N1CCN(C(=O)/C(=C\c2ccc(SC)cc2)NC(=O)c2ccccc2)CC1	0	0	0	0	0
O=C(COC(=O)Cn1cnc2ccccc2c1=O)Nc1ccccc1Sc1ccc(Cl)cc1	-5	0	0	0	0
CC1(C)C(=O)Nc2ccccc2N1C(=O)COC(=O)C1CCCCC1	0	0	0	0	10
NC(=O)C1CCCN(CCc2ccccc2)C1 (stereo unspecified)	0	103	0	0	0

Bioassay records (PubChem BioAssay)
